Mdm2 ligase inh – blocks human Mdm2 ubiquitin ligase activity. signal enhancement, % at 5 µM. cell-based MDM2 ubiquitination luciferase reporter, 2 h; 0 = plate control, 100 = twice control, blank-subtracted. Q00987. actives 0.11% (n = 210,000);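 active means signal enhancement of 30% or more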;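 further: luminescence tracks abundance of the self-degrading MDM2-luciferase fusion protein; higher signal means inhibition of MDM2 E3 ligase activity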
Target sequence (Q00987 whole entry, looked up, the tested form may be a part): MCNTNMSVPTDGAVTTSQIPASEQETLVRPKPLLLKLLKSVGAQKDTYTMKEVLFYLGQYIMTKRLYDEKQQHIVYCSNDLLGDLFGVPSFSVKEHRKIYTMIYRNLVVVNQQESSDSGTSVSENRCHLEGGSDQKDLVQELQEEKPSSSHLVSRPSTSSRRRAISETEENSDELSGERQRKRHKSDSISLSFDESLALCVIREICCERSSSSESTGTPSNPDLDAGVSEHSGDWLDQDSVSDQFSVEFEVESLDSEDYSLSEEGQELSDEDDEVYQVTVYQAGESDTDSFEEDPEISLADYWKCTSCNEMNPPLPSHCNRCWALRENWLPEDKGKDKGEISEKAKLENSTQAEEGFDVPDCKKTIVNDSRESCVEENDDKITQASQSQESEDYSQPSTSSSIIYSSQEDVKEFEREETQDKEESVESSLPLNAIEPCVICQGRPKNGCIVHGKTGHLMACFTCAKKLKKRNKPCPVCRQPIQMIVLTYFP
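system = mammalian cells stably expressing self-ubiquitinating, self-degrading MDM2 E3–luciferase fusion | quantity = 2000 cells per well seeded | incubation = 4 h cell settling then 2 h compound exposure, 37 °C | signal = SteadyLite luminescence, 15 min reagent step | benchmarks = plate control and blank wells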
zVAD death inh – blocks zVAD induced death of L929 cells; viability rescue, % at 10 µM; AID 1377; L929 zVAD necroptosis rescue, ATP luminescence, 24 h; with zVAD 60 µM; actives 0.38% (n = 220,000);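 active means activation, scaled between plate controls, above about 75%, limit read from the data; inactive means activation under that limit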;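 further: 0% = zVAD with DMSO and 100% = DMSO alone without zVAD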
E-sel TNF inh – blocks E-selectin expression induced by TNF alpha | HUVEC TNFa-induced E-selectin immunofluorescence, high content | inhibition, % at 2 µM | actives 0.71% (n = 120,000);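 active means inhibition above the batch mean plus 3 SD, and confirmed as a hit on visual image review, cut at about 43% in these data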;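 further: 0% = TNF-stimulated DMSO wells and 100% = unstimulated control wells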
HSV augment – increases HSV replication in cells. HSV replication augmentation in cells, fold increase. maximum fold increase. actives 0.005% (n = 220,000). AID 1956; in the data active means maximum fold increase above about 1.5; tested in PC3 cells
TNF death inh – TNF-alpha cell death inhibition in Jurkat FADD-/- cells; AID 463075; activation (protection from cell death), % at 10 µM; actives 0.068% (n = 220,000); Jurkat FADD-/- TNF necroptosis rescue, ATP luminescence, 24 h; 0 = TNF only, 100 = no-TNF cells;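 active means activation, meaning protection from cell death, of at least 50% relative to plate controls; inactive means activation below 50%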;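 further: necroptosis triggered by 40 ng/mL TNF-alpha added together with compound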
zVAD death conf – confirmed blocker of zVAD induced death in L929 cells. actives 16% (n = 760). activation (protection from necroptosis), % at 10 µM. L929 zVAD-induced necroptosis rescue, ATP luminescence, 24 h. shares compounds with zVAD death inh;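 active means mean protection from necroptosis of at least 50% over duplicate tests; inactive means mean protection below 50%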;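 further: 0% = cells with zVAD alone and 100% = vehicle cells without zVAD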
* marks the source's active call; other numbers are inactive results; i = inactive; · = not tested or not shown. Compounds with a hit are over-represented: about 0.89% of the library has one in this group of screens.

SMILES	Mdm2 ligase inh	zVAD death inh	E-sel TNF inh	HSV augment	TNF death inh	zVAD death conf
COc1ccc(-c2cc(C(F)(F)F)nc(S(=O)(=O)CCCC(=O)Nc3cccnc3Cl)n2)cc1OC	34*	20	·	i	-14	·
CC(Nc1nc(N2CCNCC2)nc2ccccc12)c1ccccc1 (configuration not stated)	-50	-1	·	i	1	·
COc1cc(/C=N/Nc2ccccn2)ccc1O	-12	87*	·	i	43	75*
CCN(CC)S(=O)(=O)c1ccc(-c2nnc(SCC(=O)Nc3ccc(OC)c(OC)c3)o2)cc1	-25	0	4	i	1	·
Cc1cccc(N2CN=C3SCC(=O)N3C2)c1	-11	0	·	i	1	·
CC(=O)c1c(C)[nH]c(C(=O)Nc2ccccc2N2CCOCC2)c1C	-13	33	75*	i	-2	·
O=S(=O)(/C=C/c1ccccc1)Nc1ccc(F)cc1	1	5	4	i	2	·
Cn1c(CNC(=O)c2ccco2)nnc1SCC(=O)N1c2ccccc2Sc2ccccc21	30*	0	-21	i	-2	·
O=C1NC[C@H](c2ccccc2)N(CCc2cccc3ccccc23)C1=O	-7	1	·	i	1	·
COc1ccc(C(=O)C2CCCN(C3Cc4ccccc4C3)C2)c(OC)c1 (configuration not stated)	8	3	·	i	3	·
CCN(CC)CCNC(=O)c1ccc2c(=O)n(CCc3ccccc3)c(=O)[nH]c2c1	-15	89*	44	i	-1	19
O=C(O)CCC(=O)NCc1c(Cl)cccc1Sc1ccc(Cl)cc1	-18	1	·	i	3	·
COc1ccc(/C=N/Nc2ccccn2)cc1OC	-12	88*	·	i	53*	89*
COc1ccc(N=Cc2c(O)[nH]c3ccccc23)cc1	-21	77*	12	i	-2	76*
CCn1c(O)c(N=NC(=O)C(O)c2ccccc2)c2ccccc21 (configuration not stated)	-15	1	·	i	-4	·
COc1ccc2c(C)nc(Nc3nc(C)c(C)c(=O)[nH]3)nc2c1	-25	113*	21	i	-19	1
CN(CC1CCCO1)S(=O)(=O)c1ccc(C(=O)Nc2nccs2)cc1 (configuration not stated)	0	87*	·	i	61*	103*
CCCCc1[nH]c(=O)c(C#N)c2c1CSC(C)(C)C2	-12	75*	·	i	-2	34
Oc1ccc(-c2csc(Nc3ncccn3)n2)cc1O	-10	79*	·	i	22	60*
CCN(CC)CCc1c(C)[nH]c(C(=O)OCc2ccccc2)c1C	-10	76*	-1	i	-1	38
CC(C)C(=O)Nc1nc2ccc(S(C)(=O)=O)cc2s1	-10	84*	·	i	-10	9
Cc1cc(NC(=O)c2cccc(Oc3ccccc3)c2)n[nH]1	-25	78*	·	i	13	5
Fc1ccc(C2=CC(c3ccco3)n3ncnc3N2)cc1 (configuration not stated)	-6	0	4	·	-1	·
Cc1ccc(C(=O)Nc2cccc(C(F)(F)F)c2)cc1Nc1ncnc2nc[nH]c12	4	82*	·	i	-4	72*
CCN1CCN(Cc2ccc(NC(=O)c3ccc(C)c(NC(=O)c4nccnc4N)c3)cc2C(F)(F)F)CC1	-4	80*	·	i	21	79*
SMILES	Mdm2 ligase inh	zVAD death inh	E-sel TNF inh	HSV augment	TNF death inh	zVAD death conf
COc1ccc(-n2cnnc2SCC(=O)Nc2cc(C(C)(C)C)nn2-c2ccccc2)cc1	-10	85*	-4	i	17	81*
NS(=O)(=O)c1ccc(CCNC(=S)NC2CCCC2)cc1	0	19	·	i	0	·
COC(=O)c1ccc(-c2ccc(/C=N/NC(=O)Cc3nnc(N)s3)o2)cc1	-7	0	·	i	0	·
CCC(=O)Oc1ccc(-c2cnc3ccccc3n2)cc1	-22	89*	-14	i	-3	39
C(=N\Nc1nc2ccccc2s1)/c1ccco1	-1	94*	-31	i	17	49
COc1cc(/C=C/C(=O)N2CCCN(C(=O)/C=C/c3cc(OC)c(OC)c(OC)c3)CC2)cc(OC)c1OC	-8	0	5	i	0	·
O=C(COc1ccc(Br)cc1)Nc1ccncc1	-16	0	-39	i	-5	·
CCc1ccc(NC(=O)CCN2C(=O)c3cccnc3C2=O)cc1	3	0	·	i	1	·
Cc1cccnc1Nc1nc(-c2ccc(O)cc2)cs1	-16	1	16	i	-5	·
NC(=O)COc1ccc2oc(-c3ccccc3)cc(=O)c2c1	-90	81*	28	i	-2	26
O=C1CC(/C=C/c2ccc(Cl)cc2)=Nc2ccccc2N1	-16	77*	0	i	-1	1
COc1ccc(NC(=O)c2cc(-c3ccc(OC)c(OC)c3)on2)cc1OC	-12	0	80*	·	-2	·
O=C(CCl)N(c1ccccc1)C1CCCCC1	-38	78*	·	i	-20	66*
O=C(Cn1cncn1)NCc1ccccc1Br	-12	0	-21	i	-1	·
Cc1ccc(Nc2cc(C)nn2-c2nc(C)cc(=O)[nH]2)cc1	-12	78*	42	i	9	53*
COc1ccc(NC(=O)Nc2ccccn2)cc1OC	-7	76*	·	i	8	35
O=C(O)CCCNC(=O)c1ccc(NC(=O)Cc2ccc(Cl)cc2)cc1	-10	1	·	i	1	·
CNc1ncc(C(=O)c2ccc(Br)cc2)s1	-8	83*	·	i	6	1
O=C(NCCCN1CCCCC1)c1ccc2c(=O)n(CCc3ccccc3)c(=O)[nH]c2c1	-5	80*	·	·	-3	2
C(=C\c1ccc2ccccc2n1)/c1ccccc1	·	-1	·	i	-3	·
COc1cc(OC)c(C2=NOC(C(=O)N3CCN(C(=O)c4ccco4)CC3)C2)cc1Cl (configuration not stated)	-2	83*	·	i	1	1
CC1CCCC(NC(=O)CCNS(=O)(=O)c2ccc(Br)cc2)C1C (configuration not stated)	-17	77*	-14	i	1	7
CCC(CO)NCC#Cc1ccccc1 (configuration not stated)	0	0	·	i	0	·
CC(=O)Nc1ccc2c(c1)ncn2-c1ccccc1	0	68	·	i	1	·
O=C(OCn1ncc(Cl)c(Cl)c1=O)c1ccccc1Cl	0	102*	100*	i	9	64*
Cc1ccccc1Oc1cc(-n2ncc(Cl)c(Cl)c2=O)ncn1	26	85*	·	i	-14	3
CC(=O)Nc1cc(-c2ccc(F)cc2)[nH]n1	-25	76*	·	i	-1	31
Cc1ccc(NC(=O)C(OC(=O)c2ccc(C=O)cc2)c2ccccc2)cc1Cl (configuration not stated)	-19	83*	·	i	3	19
Cc1ccc(C(=O)NC2CCN(CC(=O)Nc3cccc([N+](=O)[O-])c3)CC2)cc1	-4	2	-7	i	0	·
Cc1ccc2c(c1)C(=C(C#N)C#N)C(=O)N2CCN1CCCCC1	3	90*	·	i	6	39
